Calls of active or inactive are those of the source. The rule behind the calls is not given here.
Legend:
Homo sapiens [1] = species: Homo sapiens; assay: Inhibition of HDAC in human HeLa-S3 cells lysates assessed as remaining enzyme activity at 1.2 x 10^-5 M pre-incubated for 15 mins before HDAC-Glo I/II substrate addition and measured after 30 mins post substrate addition; assay type: cell-free
Homo sapiens [2] = species: Homo sapiens; assay: Inhibition of HDAC in human HeLa-S3 cells lysates assessed as remaining enzyme activity at 6 x 10^-6 M pre-incubated for 15 mins before HDAC-Glo I/II substrate addition and measured after 30 mins post substrate addition; assay type: cell-free
Homo sapiens [3] = species: Homo sapiens; assay: Inhibition of HDAC in human HeLa-S3 cells lysates assessed as remaining enzyme activity at 3 x 10^-6 M pre-incubated for 15 mins before HDAC-Glo I/II substrate addition and measured after 30 mins post substrate addition; assay type: cell-free
Homo sapiens [4] = species: Homo sapiens; assay: Inhibition of HDAC in human HeLa-S3 cells lysates assessed as remaining enzyme activity at 1.5 x 10^-6 M pre-incubated for 15 mins before HDAC-Glo I/II substrate addition and measured after 30 mins post substrate addition; assay type: cell-free
Histone deacetylase 1 [5] = target: T1, Histone deacetylase 1 (Homo sapiens, UniProt Q13547); assay: Inhibition of HDAC1 (unknown origin) assessed as remaining enzyme activity at 0.25 uM by ELISA-based assay
How it was run: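 Isoform screen by ELISA-based HDAC activity assay against HDAC1, HDAC2, HDAC3 and HDAC6. Each analog was tested at one final concentration: 0.025, 0.125, 0.25 or 1.25 µM. Read-out is percent deacetylase activity remaining, given as the mean with standard error of at least two independent trials.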

[6] = target: T2, Protein deacetylase HDAC6 (Homo sapiens) (UniProt Q9UBN7); assay: Inhibition of HDAC6 (unknown origin) assessed as remaining enzyme activity at 0.25 uM by ELISA-based assay
T2 sequence (whole entry): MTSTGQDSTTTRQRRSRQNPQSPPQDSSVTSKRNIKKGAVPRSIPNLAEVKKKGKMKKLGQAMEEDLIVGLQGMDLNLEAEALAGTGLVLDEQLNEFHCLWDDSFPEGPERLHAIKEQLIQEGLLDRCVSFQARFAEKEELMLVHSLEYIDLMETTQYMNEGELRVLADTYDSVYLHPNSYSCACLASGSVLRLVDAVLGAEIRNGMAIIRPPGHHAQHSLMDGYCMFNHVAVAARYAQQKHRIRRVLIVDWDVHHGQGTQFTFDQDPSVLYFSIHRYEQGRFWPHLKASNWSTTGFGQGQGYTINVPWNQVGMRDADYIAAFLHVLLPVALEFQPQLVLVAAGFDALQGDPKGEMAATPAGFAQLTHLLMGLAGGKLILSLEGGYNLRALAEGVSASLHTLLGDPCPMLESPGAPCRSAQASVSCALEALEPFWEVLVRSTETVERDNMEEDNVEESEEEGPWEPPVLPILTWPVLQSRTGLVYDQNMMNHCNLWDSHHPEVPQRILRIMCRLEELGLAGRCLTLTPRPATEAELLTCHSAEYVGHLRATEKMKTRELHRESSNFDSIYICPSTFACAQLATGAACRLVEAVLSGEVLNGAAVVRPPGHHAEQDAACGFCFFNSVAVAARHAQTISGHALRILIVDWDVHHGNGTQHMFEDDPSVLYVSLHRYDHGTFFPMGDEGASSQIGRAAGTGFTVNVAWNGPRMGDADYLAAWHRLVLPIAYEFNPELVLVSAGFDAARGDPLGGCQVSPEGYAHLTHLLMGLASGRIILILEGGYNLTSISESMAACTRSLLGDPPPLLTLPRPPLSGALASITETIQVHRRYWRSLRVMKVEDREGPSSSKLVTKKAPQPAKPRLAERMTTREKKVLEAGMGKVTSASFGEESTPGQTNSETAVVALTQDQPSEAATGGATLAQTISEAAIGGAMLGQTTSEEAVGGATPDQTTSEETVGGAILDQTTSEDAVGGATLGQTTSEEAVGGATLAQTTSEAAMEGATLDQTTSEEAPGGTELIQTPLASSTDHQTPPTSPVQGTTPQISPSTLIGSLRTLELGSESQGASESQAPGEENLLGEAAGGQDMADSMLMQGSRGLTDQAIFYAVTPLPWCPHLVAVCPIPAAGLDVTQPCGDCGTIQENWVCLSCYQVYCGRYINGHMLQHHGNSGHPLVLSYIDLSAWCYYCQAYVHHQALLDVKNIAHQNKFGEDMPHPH
How it was run: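 Single-concentration isoform screen using an ELISA-based HDAC activity assay, run in parallel against HDAC1, HDAC2, HDAC3 and HDAC6. Read-out is percent deacetylase activity remaining, given as the mean of at least two independent trials with standard error.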

Histone deacetylase 3 [7] = target: T3, Histone deacetylase 3 (Homo sapiens, UniProt O15379); assay: Inhibition of HDAC3 (unknown origin) assessed as remaining enzyme activity at 5 x 10^-7 M by ELISA-based assay
[8] = target: T2, Protein deacetylase HDAC6 (Homo sapiens); assay: Inhibition of HDAC6 in human U937 cells assessed as increase in acetylated-alpha-tubulin level incubated for 18 hrs by Western blot method; assay type: cell-based
How it was run: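 U937 cells were treated with inhibitor at 10–40 µM, with 1% DMSO as vehicle control. Cells were then lysed, run on SDS-PAGE, transferred to PVDF and western-blotted for acetyl-Lys40 α-tubulin, with acetyl-Lys9 histone H3 as the class I marker. GAPDH was probed as a loading control, and trials were repeated.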

Histone deacetylase 1 [9] = target: T1, Histone deacetylase 1; assay: Inhibition of HDAC1 in human U937 cells assessed as increase in acetylated-histone H3 level at 10 to 40 uM incubated for 18 hrs by Western blot method; assay type: cell-based
How it was run: (§1)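 U937 cells were treated with 10–40 µM compound, with a 1% DMSO vehicle control. Cells were then lysed and the lysates run on SDS-PAGE and transferred to PVDF. Blots were probed for histone H3 acetyl-Lys9, which reports class I HDAC (1, 2, 3) inhibition, with GAPDH as the loading control. Repeat trials were run.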

Histone deacetylase 2 = Histone deacetylase 2 (Homo sapiens, UniProt Q92769); assay: Inhibition of HDAC2 in human U937 cells assessed as increase in acetylated-histone H3 level at 10 to 40 uM incubated for 18 hrs by Western blot method; assay type: cell-based; how it was run: as §1
Histone deacetylase 3 [10] = target: T3, Histone deacetylase 3; assay: Inhibition of HDAC3 in human U937 cells assessed as increase in acetylated-histone H3 level at 10 to 40 uM incubated for 18 hrs by Western blot method; assay type: cell-based; how it was run: as §1

T1 sequence (Q13547 whole entry, canonical isoform): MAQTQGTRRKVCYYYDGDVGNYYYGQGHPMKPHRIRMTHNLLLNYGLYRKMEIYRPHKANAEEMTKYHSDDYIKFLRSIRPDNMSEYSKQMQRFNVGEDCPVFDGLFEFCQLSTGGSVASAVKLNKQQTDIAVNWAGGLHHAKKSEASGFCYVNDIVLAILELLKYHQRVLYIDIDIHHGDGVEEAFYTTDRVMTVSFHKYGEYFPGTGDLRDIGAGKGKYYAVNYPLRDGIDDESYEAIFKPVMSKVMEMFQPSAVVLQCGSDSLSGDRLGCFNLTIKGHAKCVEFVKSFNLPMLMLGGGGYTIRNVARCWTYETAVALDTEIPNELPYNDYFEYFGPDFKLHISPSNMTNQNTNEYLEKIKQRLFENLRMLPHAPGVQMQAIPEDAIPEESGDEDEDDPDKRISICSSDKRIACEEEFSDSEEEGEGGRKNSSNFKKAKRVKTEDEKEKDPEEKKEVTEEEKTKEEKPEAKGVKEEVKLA
T3 sequence (O15379 whole entry): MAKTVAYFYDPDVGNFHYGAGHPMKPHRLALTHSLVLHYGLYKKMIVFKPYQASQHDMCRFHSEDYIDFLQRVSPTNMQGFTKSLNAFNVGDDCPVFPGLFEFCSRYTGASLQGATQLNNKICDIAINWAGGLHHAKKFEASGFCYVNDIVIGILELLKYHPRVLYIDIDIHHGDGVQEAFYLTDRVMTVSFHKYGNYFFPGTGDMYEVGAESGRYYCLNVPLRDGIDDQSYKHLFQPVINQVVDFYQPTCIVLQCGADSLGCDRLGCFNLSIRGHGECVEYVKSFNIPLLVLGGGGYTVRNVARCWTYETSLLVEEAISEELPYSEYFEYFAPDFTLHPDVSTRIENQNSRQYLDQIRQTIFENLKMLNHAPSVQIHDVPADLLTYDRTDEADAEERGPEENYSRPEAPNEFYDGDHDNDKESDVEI
Sequence of Histone deacetylase 2 (Q92769 whole entry): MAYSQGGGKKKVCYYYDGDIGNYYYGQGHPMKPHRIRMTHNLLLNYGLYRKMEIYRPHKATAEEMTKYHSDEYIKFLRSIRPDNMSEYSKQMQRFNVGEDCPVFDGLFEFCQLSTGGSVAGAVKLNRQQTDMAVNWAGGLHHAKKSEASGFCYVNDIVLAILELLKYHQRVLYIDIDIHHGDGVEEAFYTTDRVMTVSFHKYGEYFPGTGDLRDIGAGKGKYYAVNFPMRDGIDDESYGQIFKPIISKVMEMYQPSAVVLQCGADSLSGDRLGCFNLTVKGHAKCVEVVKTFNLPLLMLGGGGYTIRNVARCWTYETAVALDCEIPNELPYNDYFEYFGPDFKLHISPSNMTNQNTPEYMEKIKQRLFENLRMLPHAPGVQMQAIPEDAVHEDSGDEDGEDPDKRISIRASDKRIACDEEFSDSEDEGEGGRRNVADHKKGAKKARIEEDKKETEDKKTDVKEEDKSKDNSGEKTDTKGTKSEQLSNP

| SMILES | Activity (Homo sapiens [1]) [%] | Activity (Homo sapiens [2]) [%] | Activity (Homo sapiens [3]) [%] | Activity (Homo sapiens [4]) [%] | Activity (Histone deacetylase 1 [5]) [%] | Activity [6] [%] | Activity (Histone deacetylase 3 [7]) [%] | inhibition [8] | inhibition (Histone deacetylase 1 [9]) | inhibition (Histone deacetylase 2) | inhibition (Histone deacetylase 3 [10]) |
| --- | --- | --- | --- | --- | --- | --- | --- | --- | --- | --- | --- |
| CCCCC(CCCC(=O)NO)CCC(=O)Nc1ccccc1 (stereo unspecified) | 23 | 42 | 66 | 88 | 81 to 84 | 35 | 83 | – | – | – | – |
| O=C(CCCC(CCC(=O)Nc1ccccc1)Cc1ccccc1)NO (stereo unspecified) | – | – | – | – | – | – | – | Dose-dependent effect | Active | Active | Active |

From ChEMBL document CHEMBL4052702 (Bioorg Med Chem Lett, 2017)
